Bioassay records as filed in PubChem BioAssay.
Rows were chosen to be rich in hits. Some 2.4% of all compounds tested hit in one or more screens of this group.
Jurkat NFkB inh = inhibitors of the PMA/ionomycin-induced NF-kB reporter in Jurkat cells | PMA/ionomycin-induced NF-kB luciferase reporter, luminescence | inhibition, % at 4 µM | hit rate 0.53% among 330,000; in the data active means inhibition above about 50%
MPTP inh = permeability transition pore inhibition; isolated mouse mitochondria, Ca2+ swelling absorbance, 30 min; inhibition, % at 10 µM; hit rate 1.4% among 360,000;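 active means inhibition of 50% or more, scaled per plate between neutral and stimulator controls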
NR2E3 ag-1 = activates human NR2E3 receptor. Q9Y5X4. hit rate 0.35% among 360,000. inhibition of corepressor binding, % at 3.98 µM. CHO-S Gal4-NCOR/VP16-NR2E3 two-hybrid, luciferase. AID 602229;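 active means inhibition above the mean of all tested compounds plus 3 SD, cut at about 70% in these data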;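 further: higher means lower luciferase signal from less NR2E3 corepressor binding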
Target sequence (Q9Y5X4 whole entry, looked up, the tested form may be a part): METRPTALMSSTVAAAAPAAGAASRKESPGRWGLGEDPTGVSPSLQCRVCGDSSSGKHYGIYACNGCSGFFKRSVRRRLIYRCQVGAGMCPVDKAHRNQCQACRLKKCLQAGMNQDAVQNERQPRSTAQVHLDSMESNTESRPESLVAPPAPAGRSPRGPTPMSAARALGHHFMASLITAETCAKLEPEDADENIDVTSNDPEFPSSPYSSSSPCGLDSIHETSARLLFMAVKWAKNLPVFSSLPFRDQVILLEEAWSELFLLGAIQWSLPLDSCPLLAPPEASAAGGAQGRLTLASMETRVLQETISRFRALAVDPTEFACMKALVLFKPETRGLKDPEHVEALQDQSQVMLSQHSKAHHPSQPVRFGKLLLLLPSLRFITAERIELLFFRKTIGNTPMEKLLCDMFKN
NR2E3 ag-2 = NR2E3 (human) agonism | GST-NR2E3/biotin-RetCOR TR-FRET, 1536-well | inhibition of corepressor binding, % at 4.78 µM | Q9Y5X4 | hit rate 0.12% among 320,000;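 active means percent inhibition above the cutoff of mean plus 3 SD of all tested compounds, set per screening campaign, cut at about 20% in these data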
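System: GST-tagged NR2E3 plus biotinylated RetCOR corepressor; Amount: 1.35 nM GST-tagged NR2E3 final; Dosing: single nominal compound dose of 4.8 µM; Schedule: 5 h incubation at 4 °C; Technique: TR-FRET with europium anti-GST and streptavidin-D2, 340 nm excitation; Controls: biotin wells as high control, 0.6% DMSO wells as low control.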
aDG glyco act = increases alpha dystroglycan glycosylation; activation, % at 10 µM; hit rate 0.22% among 360,000; Pro5-aDG cells, alpha-DG glycosylation AlphaScreen (IIH6); 0% Pro5, 100% B10-LARGE cell signal;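 active means activation of at least 8% versus controls, or a plate z-score of at least 8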;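 further: Pro5 are CHO cells carrying HIG-tagged alpha-DG that lacks glycosylation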
697 NFkB inh = inhibitors of the PMA/ionomycin-induced NF-kB reporter in 697 B cells. 697 B-cell NF-kB luciferase reporter, 16 h. AID 435022. hit rate 0.33% among 330,000. inhibition, % at 4 µM; in the data active means inhibition above about 35%
Rh123 counter = Rhodamine 123 counter-screen of mitochondrial pore hits; shares compounds with MPTP inh; isolated mitochondria, membrane potential, Rhodamine 123 fluorescence; inhibition, % at 10 µM; hit rate 78% among 5,000; AID 624504; in the data active means inhibition above about 22%
MPTP swell DR = dose response confirmation of mitochondrial permeability transition pore inhibitors; shares compounds with MPTP inh; isolated mitochondria swelling, absorbance; IC50, µM; hit rate 58% among 780; AID 651561; in the data active means IC50 below about 20 µM
MPTP counter DR = counter-screen for mitochondrial permeability transition pore inhibitors, dose response; shares compounds with MPTP inh; isolated mitochondria counterscreen, fluorescence read-out; IC50, µM; hit rate 49% among 780; in the data active means IC50 below about 80 µM
Hits are given with their value; - = inactive; . = not tested or not shown.

SMILES	Jurkat NFkB inh	MPTP inh	NR2E3 ag-1	NR2E3 ag-2	aDG glyco act	697 NFkB inh	Rh123 counter	others
O=C(/C=C/c1ccc(F)cc1)Nc1ccc2[nH]c(=O)[nH]c2c1	-	-	-	-	-	-	.
COc1ccc(Cn2c(C)c(C)c(C#N)c2NC(=O)Nc2ccc(Cl)cc2)cc1	-	94	-	-	-	-	78
CCNC(=S)N1CCC(C(N)=O)CC1	-	-	-	-	-	-	.
CN(C)S(=O)(=O)c1cccc(NC(=S)N/N=C/c2cc(Br)ccc2O)c1	-	100	-	-	-	-	38
Cn1cc(C(=O)Nc2ccc(Cl)cc2)c(C(F)(F)F)n1	-	-	-	-	-	-	.
COc1ccc(C(=O)Nc2ccc3nc(C)sc3c2)cc1S(=O)(=O)N1CCOCC1	.	-	-	.	-	.	.
Cc1c(C#N)c(NC(=O)c2cccc(Cl)c2)n(Cc2ccccc2)c1C	-	-	-	-	-	-	.
C=C1c2ccccc2O[C@H](C(=O)OCC)[C@H]1OC	.	-	-	.	-	-	.
N#C/C(=C\c1ccc(Sc2ccc(Cl)cc2)o1)c1nc2ccccc2[nH]1	.	106	-	-	-	.	69
CCCCCN1N=C(C)CC1=O	-	-	-	-	-	-	.
Cc1cc(OCC(=O)Nc2ccncc2)cc(C)c1Cl	-	94	-	-	-	-	84
Cc1ccc(Sc2ccc(NC(=O)CCl)cc2)cc1C	-	52	-	-	-	-	21
CCCCOc1ccc(S(=O)(=O)NNC(=O)c2cc3ccccc3o2)cc1	-	-	-	-	-	-	.
O=C(Nc1cccc(Cl)c1)c1cc(S(=O)(=O)NCCc2ccc(Cl)cc2)ccc1F	-	70	-	-	-	-	71
CSCCC(NC(=O)c1ccco1)C(=O)NCC(c1ccccc1)N(C)C (stereo unspecified)	-	-	-	-	-	-	.
COC(C[C@@H]1O[C@H]1C(=O)COCc1ccccc1)OC	-	-	-	-	-	-	.
Cc1ccc(NC(=O)COc2ccc(C(=O)c3ccccc3)cc2)c(O)c1	-	82	-	-	-	-	97
Cc1cc(NC(=O)c2ccc(NC(=O)C3CCCO3)cc2)ccc1Br (stereo unspecified)	-	-	-	-	-	-	.
CC1=NN(C(N)=S)C(=O)C1N=Nc1ccccc1[N+](=O)[O-] (stereo unspecified)	.	-	-	.	-	.	.
Cc1oc(-c2ccc(Cl)cc2)nc1CN1CCC(C(=O)N2CCN(Cc3ccccc3)CC2)CC1	-	56.6	-	-	-	-	-	MPTP swell DR=-;MPTP counter DR=30.3
NC(N)=NCCCC(NC(=O)c1ccccc1)C(=O)Nc1ccc2ccccc2c1 (stereo unspecified)	-	81	-	-	-	-	-	MPTP swell DR=8.7;MPTP counter DR=-
Cc1ccc2sc(N(CCCN(C)C)C(=O)c3ccc(S(=O)(=O)N(C)Cc4ccccc4)cc3)nc2c1C	-	71	-	-	-	-	-
O=C(Nc1cc(S(=O)(=O)N2CCOCC2)ccc1OCC(F)(F)F)C1=COCCO1	-	-	-	-	-	-	.
CCCc1cc(=O)oc2cc(C)cc(O)c12	-	77.8	-	-	-	-	77.9
Cc1cc(NC(=S)Nc2cccnc2)ccc1Br	-	88	-	-	-	-	72
SMILES	Jurkat NFkB inh	MPTP inh	NR2E3 ag-1	NR2E3 ag-2	aDG glyco act	697 NFkB inh	Rh123 counter	others
CCOc1ccccc1N(CC(=O)Nc1c(C)n(C)n(-c2ccccc2)c1=O)S(=O)(=O)c1ccccc1	-	-	-	-	-	-	.
CSCCC(Nc1ncnc2ccc(Br)cc12)C(=O)O (stereo unspecified)	-	-	-	-	-	-	.
COc1ccc(-c2nc3cc(C)c(Br)c(C)n3c2Cc2ccc(C)cc2)cc1OC	.	-	-	.	-	.	.
Clc1ccc(C2=NNC(=NCc3ccc4c(c3)OCO4)SC2)cc1	.	-	-	-	-	.	.
CCc1cccc(NC(=O)Nc2ccc3c(c2)OCO3)c1	-	59.3	-	-	-	-	76.2
N#C/C(=C(/O)COC(=O)c1ccccc1O)c1nc2ccccc2s1	-	100	-	-	-	-	94
O=C(Nc1ccc(Cl)c(Cl)c1)N1CCSC1c1ccco1 (stereo unspecified)	-	91.8	-	-	-	-	91.0
Cc1csc(SCC(=O)c2c(N)n(CC(C)C)c(=O)n(C)c2=O)n1	-	51	-	-	-	-	-	MPTP swell DR=-;MPTP counter DR=5.8
CN(C)c1ccc(/C=C/C=C2/SC(=S)N(c3ccccc3)C2=O)cc1	-	58	-	-	-	-	-
N#Cc1c(C(F)(F)F)cc(-c2cccc(Cl)c2)[nH]c1=O	-	94	-	-	-	-	89
Cc1ccc(OCc2nc3c4c(ncn3n2)-c2ccccc2CC42CCCC2)cc1	-	57	-	-	-	-	-	MPTP swell DR=8.4;MPTP counter DR=-
COc1ccc(-c2cc(=O)n(-c3ccc([N+](=O)[O-])cc3)[nH]2)cc1	-	97.1	-	-	-	-	70.7
COc1ccc(C)cc1-n1nnnc1SCc1cc(=O)n2cc(C)ccc2n1	-	52	-	-	-	-	-	MPTP swell DR=-;MPTP counter DR=21
O=C1NC(=S)S/C1=C\c1ccc(SCc2ccccc2)o1	.	78	-	-	-	.	62
FC(F)(F)c1cccc(NC(=S)NC2CCCC2)c1	-	99.8	-	-	-	-	83.2
Cn1c(=O)c2c(ncn2CC(=O)Nc2cccc(S(=O)(=O)Nc3ccccc3F)c2)n(C)c1=O	-	-	-	-	-	-	.
CC(C)(C)c1ccc(C(=O)OC/C(O)=C(\C#N)c2nc3ccccc3s2)cc1	-	97	-	-	-	-	70
COc1ccc(NC(=O)CCNC(=O)c2ccccc2)cc1S(N)(=O)=O	-	-	-	-	-	-	.
CCCc1cc(=O)[nH]c(SCC(=O)Nc2oc(C)c3c(C)n[nH]c(=O)c23)n1	-	-	-	-	-	-	.
O=C(CCN1C(=O)/C(=C\c2ccccc2)SC1=S)NNC(=O)c1ccncc1	-	53	-	-	-	-	-	MPTP swell DR=-;MPTP counter DR=-
COc1cccc(S(=O)(=O)N(C)C[C@H]2OCc3cn(nn3)CCCC(=O)N([C@H](C)CO)C[C@@H]2C)c1	.	-	-	.	-	.	.
CCN1CCN(Cc2ccc(NC(=O)c3ccc(C)c(NC(=O)c4nccn4C)c3)cc2C(F)(F)F)CC1	-	-	-	-	-	-	.
O=C(O)c1ccc(N2C(=O)/C(=C/C=C/c3ccccc3)SC2=S)cc1	-	-	-	-	-	-	.
Nc1c(-c2ccc(C(F)(F)F)cc2)nc2ncccn12	.	-	.	.	-	.	.
Cc1ccccc1OCc1nc2c3c(ncn2n1)-c1ccccc1CC31CCCC1	-	69	-	-	-	-	-	MPTP swell DR=13;MPTP counter DR=-
